Rows were chosen to be rich in hits. Some 3.7% of all compounds tested hit in one or more screens of this group.
WT yeast gro inh – growth inhibition of WT yeast, mitochondrial fusion screen. mitochondrial fusion phenotypic screen, WT strain. inhibition, % at 10 µM. 2.1% of 190,000 active. AID 1362; in the data active = inhibition above about 58%; tested in S. cerevisiae
EBV gp42 inh – inhibitors of Epstein-Barr virus glycoprotein 42 | AID 1085 | 0.42% of 220,000 active | Fluorescence polarization binding assay, mP read-out | inhibition, % (tested at 21.74 µM) | Q1HVG2; in the data active = inhibition above about 50%
NCF1 inh – inhibitors of human p47phox binding; p47phox/p22phox peptide binding, fluorescence polarization, 2 h; inhibition, % at 24.7 µM; P14598; 0.53% of 220,000 active;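 also: 0% = p47phox with labelled peptide and 100% = labelled peptide alone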
Target sequence (P14598 whole entry, looked up): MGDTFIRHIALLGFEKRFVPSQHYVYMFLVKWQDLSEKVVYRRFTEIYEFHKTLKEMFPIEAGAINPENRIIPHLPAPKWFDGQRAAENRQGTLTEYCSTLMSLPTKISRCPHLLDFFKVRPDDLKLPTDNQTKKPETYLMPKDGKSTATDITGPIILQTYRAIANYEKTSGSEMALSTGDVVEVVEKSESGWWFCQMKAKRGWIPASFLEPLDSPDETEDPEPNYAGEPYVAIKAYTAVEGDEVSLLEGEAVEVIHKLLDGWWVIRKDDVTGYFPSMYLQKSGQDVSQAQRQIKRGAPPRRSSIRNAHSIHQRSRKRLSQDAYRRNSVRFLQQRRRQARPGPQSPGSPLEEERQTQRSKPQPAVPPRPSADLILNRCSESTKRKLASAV
14-3-3 Bad PPI – disrupts binding of bovine 14-3-3 zeta to phospho-Bad peptide | P63103 | TR-FRET 14-3-3zeta/Dy647-pBad peptide displacement, 1 h | inhibition, % at 21.7 µM | 0.71% of 220,000 active;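 active = inhibition above about 70%, limit read from the data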;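 also: 0% = full 14-3-3 plus peptide FRET controls and 100% = background without 14-3-3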
RBBP9 inhibitor – blocks human serine hydrolase RBBP9 | O75884 | recombinant RBBP9, FP-Rh probe fluorescence polarization | inhibition, % at 7.94 µM | 0.2% of 220,000 active;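 active = inhibition above the campaign mean of all tested compounds plus 3 SD, cut at about 14% in these data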;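 also: plate controls were DMSO wells with RBBP9 for no effect and wells lacking RBBP9 protein for full effect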
Target sequence (O75884 whole entry, looked up): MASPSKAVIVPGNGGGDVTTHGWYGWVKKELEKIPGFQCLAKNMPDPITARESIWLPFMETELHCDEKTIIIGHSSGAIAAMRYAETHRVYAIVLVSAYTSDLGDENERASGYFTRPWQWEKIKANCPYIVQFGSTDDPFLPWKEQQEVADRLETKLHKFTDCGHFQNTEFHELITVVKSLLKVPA
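Test system: recombinant human RBBP9. Quantity: 2.5 µM RBBP9 dispensing solution, before mixing. Detection: FP readout at 525/598 nm. Reagent: Serine-hydrolase probe FP-Rh, 375 nM pre-mixing. Measure: % inhibition. Control set: DMSO-treated enzyme wells and wells lacking RBBP9. Buffer or medium: Tris-NaCl-Pluronic buffer, pH 8.0. Times: preincubation 30 min plus labeling 45 min at 25 °C.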
eIF4E 4G PPI – eIF4E/eIF4G interaction inhibition in translation initiation; TR-FRET eIF4E-eIF4GI(517-606) binding, 2 h; inhibition, % at 21.7 µM; 0.37% of 220,000 active;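 also: 0% = full FRET control wells and 100% = background wells lacking eIF4GI fragment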
* hit, by the source's call; nt = not tested or not shown; + = active, no number; [ ] = dose if it differs, or a comment.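 The calls were made as follows, unless noted: active = inhibition above about 30% (limit read from the data); inactive = the rest.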

SMILES	WT yeast gro inh	EBV gp42 inh	NCF1 inh	14-3-3 Bad PPI	RBBP9 inhibitor	eIF4E 4G PPI
CCOc1ccc(-n2c(SCC(=O)Nc3ccccc3CC)nc3n[nH]c(C)c3c2=N)cc1	-4.6	4.0	-1.5	19.4	-9.2	-2.6
COc1ccc(C(=O)Nc2nc3ccccc3s2)cc1OC	68.0*	-14.2	-10.7	-6.0	-10.9	2.1
C=C(C)CN(CC)C(=O)CCc1nnc(CCc2c[nH]c3ccccc23)o1	2.2	-7.7	6.5	-10.2	-3.9	4.0
O/N=C(\c1ccc(Cl)cc1Cl)c1ncc(C(F)(F)F)cc1Cl	85.1*	1.5	-7.5	6.4	-4.7	2.0
c1csc(-c2nc3nc4ccccc4nc3n2Cc2ccc3c(c2)OCO3)c1	-0.3	-14.7	-26.9	0.1	-1.6	-10.8
CC1CCN(C(=O)CCc2ccc(Oc3cc([N+](=O)[O-])cc([N+](=O)[O-])c3)cc2)CC1	64.7*	-6.9	-9.0	-1.9	-1.8	2.6
COc1c(C(=O)NNC(=O)c2ccccc2)csc1Br	nt	-11.7	-19.6	0.8	-7.7	-3.9
CC1CN(c2nc3ccccc3cc2-c2ccccc2)CC(C)O1 (stereo not drawn)	78.0*	1.2	-1.0	-2.4	-6.7	6.1
CCOC(=O)c1c(C)[nH]c(C(=O)OCCOc2ccccc2C)c1C	1.4	15.0	-2.0	75.2*[fluorescence artefact?]	-11.4	6.8
O=C(c1ccc2[nH]c3c(c2c1)CCCC3)N1CCN(c2ccc(F)cc2)CC1	73.8*	-16.0	-15.8	6.3	-3.7	0.5
Cc1cc(N2C(=O)C=CC2=O)c([N+](=O)[O-])cc1C	61.9*	-43.8	18.4	-3.6	-5.8	11.7
CCOC(=O)c1sc(/N=C/N(C)C)nc1C	-4.2	-18.7	-4.2	-10.8	-2.7	-3.0
O=C(c1ccc(COc2ccccc2Br)o1)N1CCCCCC1	36.2	6.5	-8.2	-1.0	1.3	-3.8
CCc1ccc(S(=O)(=O)/N=C2/C=C(Sc3ncn[nH]3)C(=O)c3ccccc32)cc1	36.5	-33.3	55.2*	84.1*[fluorescence artefact?]	3.4	31.9*[fluorescence artefact?]
Cc1cccc(NC(=O)CSc2cc(C)c(C#N)c3nc4ccccc4n23)c1	nt	-20.9	-12.0	18.1	-4.9	-12.5
CCOc1cccc(NC(=O)C2CC(=O)N(c3ccc(F)cc3)C2)c1 (stereo not drawn)	10.3	-14.4	-19.0	-5.2	-0.3	-2.6
Cc1nnsc1-c1c(C(=O)N2CCOCC2)c(C)nn1-c1ccc(Cl)cc1	nt	-9.5	-5.1	8.7	-2.6	1.1
COc1cc(CCC(=O)N2CCN(c3ccc(N4CCOCC4)nn3)CC2)cc(OC)c1OC	-10.8	-16.4	-11.4	6.4	-6.1	-4.1
Fc1cccc(NC(=S)N2CCn3cccc3C2c2cccnc2)c1 (stereo not drawn)	5.2	-10.3	-3.0	-4.1	-2.0	-7.7
CC1/C(=N/O)CC(c2ccccc2)N(C)C1c1ccccc1 (stereo not drawn)	98.5*	-2.1	8.0	-4.9	-2.5	4.0
COC(=O)CN1C(=O)N/C(=C/c2ccccc2OC)C1=O	-4.0	-7.6	-3.5	-6.6	0.9	0.7
CCCC1C2C(=O)N(c3ccc(OC)cc3)C(=O)C2ON1c1ccccc1 (stereo not drawn)	5.2	-11.6	3.2	89.8*	-8.0	-24.1
CC(NC(=O)C12CC3CC(CC(C3)C1)C2)C(=O)N/N=C/C1=C(N2CCOCC2)C(=C\c2cccc([N+](=O)[O-])c2)/CC1 (stereo not drawn)	11.6	-18.8	5.4	2.6	2.1	4.0
O=C(Nc1ccccc1)N(c1ccccc1)C1C=CS(=O)(=O)C1 (stereo not drawn)	nt	-5.8	3.6	0.9	6.1	-1.4
COc1ccc(Nc2nc(C)c3ccccc3n2)cc1	1.1	-10.4	1.1	92.8*	-3.1	11.9
SMILES	WT yeast gro inh	EBV gp42 inh	NCF1 inh	14-3-3 Bad PPI	RBBP9 inhibitor	eIF4E 4G PPI
CS(=O)(=O)NCCCNc1ccc(C(F)(F)F)cc1[N+](=O)[O-]	nt	-9.2	-0.7	10.8	-8.3	0.1
COC(=O)c1cn(C(=O)c2ccccc2Cl)c2ccccc12	26.6	0.2	13.3	-2.7	-5.5	0.5
Cc1cc(OCC(=O)Nc2ccncc2)ccc1[N+](=O)[O-]	1.2	-11.9	3.9	-1.0	-1.5	-6.4
CCCn1c2ccccc2c2nc3ccccc3nc21	25.7	-2.5	-22.8	-11.8	2.0	-1.7
CC(=O)c1cnn(-c2c(Cl)cc(Cl)cc2Cl)c1C	nt	-13.0	0.3	5.8	-14.7	-2.6
NC(=O)C1CCN(C(=O)COc2ccc3ccccc3c2)CC1	7.1	4.0	2.8	-4.5	-8.0	-4.7
O=c1[nH]c(Nc2ccccc2)cc2ccccc12	-2.3	71.7*	-7.7	-12.8	1.7	-2.8
COC(=O)c1ccccc1NC(=O)CNc1cc(Cl)ccc1N1CCOCC1	64.2*	-13.4	-32.5	-10.0	-9.1	-5.3
COc1ccc(N(CC(=O)NCc2ccc(Cl)cc2)S(=O)(=O)c2ccccc2[N+](=O)[O-])c(OC)c1	6.0	16.3	2.1	26.7	-9.4	-1.4
O=C(NC1CCCCC1)C1CCN(c2cnccn2)CC1	17.9	-11.7	3.4	-10.9	-1.3	39.8*
Clc1ccc(-n2nnnc2-c2cnc(-c3ccncc3)nc2-c2cccs2)cc1	38.2	-6.6	-8.3	0.8	-7.5	2.2
Cc1ccc(-c2nc(N)sc2-c2ccccc2)cc1C	73.4*	7.9	1.8	-2.6	-0.6	17.1
O=C(Nc1ccc2c(c1)OCCO2)c1c(F)c(F)c(F)c(F)c1F	-9.2	-24.6	63.5*	9.1	2.3	0.7
Cc1cccc(N=Nc2c(C)nn(-c3ccccc3)c2N)c1C	83.3*	-5.2	-9.7	0.0	-6.3	2.6
O=C(c1cnccn1)N1CCc2ccccc21	-2.5	6.8	-5.3	-17.8	-3.7	-0.8
C=CCSc1nnc(-c2cc3c(s2)-c2ccccc2CC3)o1	65.7*	0.7	-4.6	-4.8	-4.5	0.2
Cc1cccc(COCC(CC(C)C)N2CCN(C(=O)c3ccc(C(C)(C)C)cc3)CCC2=O)c1 (stereo not drawn)	83.7*	-5.0	-1.5	-0.1	-6.2	-3.0
CCOC(=O)N1CCN(C(=O)c2cn(CC)c3ccc(S(=O)(=O)N4CC(C)CC(C)C4)cc3c2=O)CC1 (stereo not drawn)	-2.9	-3.2	7.2	2.9	-9.4	2.6
COc1ccc(C(CC(=O)N2CCCC2)c2c(OC)cc(OC)c3c(-c4ccccc4)cc(=O)oc23)cc1 (stereo not drawn)	nt	81.5*	-9.1	39.8	nt	33.8*
CCOc1cc(/C=C(/NC(C)=O)C(=O)O)cc(Cl)c1OCc1ccc(Br)cc1	nt	-8.6	-3.6	0.8	0.1	5.2
CCc1cc(-c2n[nH]c(=S)n2-c2ccccc2C)cs1	60.2*	-21.1	-22.9	-4.3	-7.0	9.4
Cc1nc2ncnn2c(N2CCCC(C(=O)Nc3ccccc3Br)C2)c1C (stereo not drawn)	-7.4	3.8	-5.2	1.7	-4.2	-1.3
O=C(Nc1ccc(S(=O)(=O)Nc2nccs2)cc1)c1ccc(=O)[nH]c1	-34.2	30.5	-46.6	7.6	-4.7	3.2
Cc1ccc(-c2nnc(-c3ccc4c(c3)OCO4)o2)cc1	-12.3	-4.2	130.6*	6.5	8.2	6.7
COc1cccc(C(=O)N/N=C(/c2ccccc2)c2ccccn2)c1	65.7*	-12.8	-1.5	-2.1	-1.2	-3.3

Bioassay records as filed in PubChem BioAssay.
